# Compound activity deposited in PubChem by several laboratories.
# PMI activator – increases human mannose-6-phosphate isomerase activity. 190,000 tested, 0.005% active. P34949. purified human PMI, coupled resazurin fluorescence, 20 min; hits give high values; 1 = vehicle control, 0 substrate-free wells. activation factor at 20 µM;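 active = activation factor of 2 or more at 20 µM, relative to plate controls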
# Target sequence (P34949 whole entry, looked up): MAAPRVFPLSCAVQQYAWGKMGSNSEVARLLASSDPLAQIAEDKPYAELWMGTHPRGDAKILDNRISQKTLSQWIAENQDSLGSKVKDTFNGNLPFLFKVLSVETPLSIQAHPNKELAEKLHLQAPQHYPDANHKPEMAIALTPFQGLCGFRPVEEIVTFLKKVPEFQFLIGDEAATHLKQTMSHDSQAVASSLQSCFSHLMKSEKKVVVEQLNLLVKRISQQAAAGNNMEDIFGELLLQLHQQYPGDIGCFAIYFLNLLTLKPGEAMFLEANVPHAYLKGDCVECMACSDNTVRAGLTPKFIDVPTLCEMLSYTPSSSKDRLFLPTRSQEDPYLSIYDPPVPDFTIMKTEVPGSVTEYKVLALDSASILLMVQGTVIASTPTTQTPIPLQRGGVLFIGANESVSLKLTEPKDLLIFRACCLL
# L major viab – inhibitors of Leishmania major promastigote growth; Leishmania major promastigotes, resazurin fluorescence viability; inhibition, % at 10 µM; 200,000 tested, 9% active; in the data active = inhibition above about 50%;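 also: promastigotes grown with compound for 44 hours at 28 °C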
# Diaph act CS – counter-screen for diaphorase-based assays: diaphorase activators and chemical reducers. Diaphorase/resazurin coupled assay, resorufin fluorescence, 16 min; hits give high values; 1 = vehicle wells, 0 = NADH-free wells. activation factor at 20 µM. 190,000 tested, 0.005% active. AID 1229;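 active = diaphorase activity raised at least twofold by the compound at 20 µM; inactive = activation factor below 2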
#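 System – purified diaphorase enzyme from Clostridium kluyveri · Input – enzyme 0.07 U/mL final · Also added – final NADH 0.114 mM, resazurin 0.1 mM · Measured by – fluorescence of resorufin, 544 nm excitation, 590 nm emission · Timing – 16 min enzyme reaction, ambient temperature · Measure – resorufin increase flagging diaphorase activators or reducers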
# WT yeast gro inh – growth inhibition of WT yeast, mitochondrial fusion screen. mitochondrial fusion phenotypic screen, WT strain. inhibition, % at 10 µM. 190,000 tested, 2.1% active; in the data active = inhibition above about 58%; tested in S. cerevisiae
# PMI act satM6P – PMI (human) activation, high substrate. P34949. coupled PMI enzyme assay, resazurin fluorescence, 20 min; hits give high values; 1 = untreated enzyme, 0 = substrate-free blank. activation factor at 20 µM. 190,000 tested, 0.34% active;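 active = activation factor of 2 or more at 20 µM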
#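 assay system = human phosphomannose isomerase with PGI, G6PDH, diaphorase coupling enzymes | quantity = 15 ng/mL PMI | incubation = enzyme reaction with compound 20 min at room temperature | medium = HEPES pH 7.4 buffer with MgCl2 and Tween-20 | compound dosing = one concentration, 20 µM, in 1% DMSO | measured by = Diaphorase-driven resazurin-to-resorufin fluorescence, excitation 544, emission 590 nm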
# Numbers stand for hits; i = inactive. Hits are enriched below; roughly 10% of the tested compounds scored in any of these assays.
SMILES,PMI activator,L major viab,Diaph act CS,WT yeast gro inh,PMI act satM6P
O=C(CCc1nc2ccccc2c(=O)[nH]1)OCc1ccc(Cl)cc1Cl,i,i,i,i,i
CCSc1n[nH]c(=S)s1,i,i,i,i,i
O=C(NC(=S)NCCCN1CCOCC1)c1cccc2ccccc12,i,78,i,i,i
COCCn1nnnc1C(C(C)C)N(Cc1cccnc1)Cc1ccccc1Cl (centres undefined),i,66,i,i,i
CCOC(=O)N1CCN(CCC(=O)Nc2ccc(C)cc2)CC1,i,i,i,i,i
Cc1nn(-c2ccccc2)c2c1C(=O)N(Cc1ccccc1)C(=O)C(C)(C)C2,i,84,i,i,i
CC(C)CCNC(=O)CN(CC1CCCO1)C(=O)CCC(=O)Nc1ccccn1 (centres undefined),i,i,i,70.2,i
O=[N+]([O-])c1ccc(O)c(/C=N/Nc2nc3ccccc3[nH]2)c1,i,100,i,i,i
O=C(Nc1ccccc1)C1=C[C@@H](c2ccc(C(F)(F)F)cc2)C[C@@H](OCc2ccc(CO)cc2)O1,i,65,i,63,i
Cc1cc(C)c2c(N)c(C(=O)NCC3CCCCC3)sc2n1,i,77,i,i,i
C=CC[n+]1ccc(/C=C2\C=Cc3cc(C)ccc3N2CC)c2ccccc21,i,100,i,87,i
O=C(N1CCCC1)C12CCC3CC(CC(C3)C1)C2,i,i,i,i,i
CCOC(=O)N1CCN(S(=O)(=O)c2cc([N+](=O)[O-])c(C)cc2C)CC1,i,i,i,i,i
O=C(CCN1CCCCC1)NNC(=S)NC(=O)c1ccc(Br)cc1,i,75,i,i,i
CCCCN(C)S(=O)(=O)c1ccc(C(=O)Nc2nnc(-c3ccco3)o2)cc1,i,96,i,i,i
C/C(=N\Nc1nc2ccccc2[nH]1)c1cc2ccccc2o1,i,67.6,i,60.2,i
COc1cc2c3nnc(-c4ccc(F)cc4)c-3cn(Cc3ccccc3)c2cc1OC,i,i,i,i,i
Cc1ccc(N(CC(=O)NN=C2CCN(C)CC2)S(=O)(=O)c2ccc(C)cc2)cc1,i,i,i,i,i
Cn1c(N)c(C(=O)COC(=O)COc2ccccc2C#N)c(=O)n(C)c1=O,i,i,i,i,i
Cc1nn(C)c(C(=O)Nc2ccn(C34CC5CC(CC(C5)C3)C4)n2)c1[N+](=O)[O-],i,i,i,i,i
Cc1ccc(Cn2c(CN(C)Cc3ccccc3)nc3c2c(=O)n(C)c(=O)n3C)cc1,i,73,i,i,i
O=c1[nH]c(-c2ccccn2)nc(C(F)(F)F)c1Br,i,96.7,i,i,i
O=C(OCCCN=C1NS(=O)(=O)c2ccccc21)c1ccc([N+](=O)[O-])cc1,i,i,i,i,i
Cc1c(C(=O)Oc2ccc(F)cc2)sc2ncn(Cc3cccc(F)c3)c(=O)c12,i,51,i,i,i
CCOC(=O)C/C(C)=N/NC(=O)C1CC1(c1ccccc1)c1ccccc1 (centres undefined),i,i,i,i,i
SMILES,PMI activator,L major viab,Diaph act CS,WT yeast gro inh,PMI act satM6P
CCN(CC(=O)Nc1cccc(C(C)=O)c1)S(=O)(=O)c1ccc(C)cc1,i,i,i,i,i
Cn1c(NCCCN2CCOCC2)nc2c1c(=O)n(Cc1ccc(Cl)cc1)c(=O)n2C,i,74.1,i,i,i
Fc1ccc(C2CCCN2Cc2nc(CC3CC3)no2)cc1 (centres undefined),i,57,i,i,i
CC1=C(C(=O)Nc2ccccc2C)C(c2ccc(C)o2)n2c(s/c(=C/c3ccccc3)c2=O)=N1 (centres undefined),i,75.2,i,i,i
COC(=O)Nc1snnc1C,i,i,i,63.3,i
O=C(NCc1ccc2[nH]c3c(c2c1)CCCC3)c1ccc(S(=O)(=O)N2CCCCC2)cc1,i,i,i,i,i
COc1ccc2cnn(CCOc3cc(C)ccc3C(C)C)c(=O)c2c1OC,i,95,i,71,i
Cn1c(N)c(C(=O)COC(=O)C2(c3ccc(F)cc3)CCCC2)c(=O)n(C)c1=O,i,i,i,i,i
COC(=O)c1cnn2c(C(F)(F)F)cc(-c3ccc(F)cc3)nc12,i,i,i,i,i
Cn1c(=O)[nH]c(Nc2ccccc2)c([N+](=O)[O-])c1=O,i,i,i,i,i
O=C(COc1ccc(C(=O)c2ccccc2)cc1)NC1CCCCCC1,i,62.3,i,i,i
CC(C)(C)c1ccc(OCC(=O)N/N=C/c2ccsc2)cc1,i,i,i,i,i
CCOC(=O)c1c(NC(=O)COc2ccccc2)sc2c1CC(C)(C)NC2(C)C,i,i,i,i,i
COc1cc(C(=O)N2CCN(C(=O)C3CC3)CC2)cc(OC)c1OC,i,i,i,i,i
CCCn1c(NCc2cccc(OC)c2OC)nc2ccccc21,i,i,i,i,i
CC1(C)CCCN(C(=O)c2ccc3c(c2NCCO)C(=O)c2ccccc2C3=O)C1,i,99.9,i,i,i
Cc1ccc(C)n1-c1ccc(C(=O)NN)cc1,i,i,i,i,i
COc1ccc(C(=O)N/C(=C/c2cccs2)c2nc3ccccc3[nH]2)cc1OC,i,i,i,i,i
N#Cc1ccc(C(=O)Nc2ccc([N+](=O)[O-])cc2)c(F)c1,i,i,i,i,i
O=C(Nc1ccccc1[N+](=O)[O-])c1cccnc1Cl,i,i,i,i,i
COc1ccc2cc(C(=O)C3CCCN(C(=O)c4cc(=O)n(C)c(=O)n4C)C3)ccc2c1 (centres undefined),i,i,i,i,i
Cc1ccc2nc(-c3ccccn3)c(Nc3ccccc3C)n2c1,i,100,i,76,i
Cc1ccc(NC(=S)N(CCN(C)C)Cc2cc3cc(C)cc(C)c3[nH]c2=O)cc1,i,79.2,i,i,i
CCN(CC)C(=O)CSc1nc2c(c(-c3cccnc3)c1C#N)CCCC2,i,i,i,i,i
CC(C)CN1C(=O)c2ccccc2C1(O)Cc1ccccc1 (centres undefined),i,i,i,i,2
SMILES,PMI activator,L major viab,Diaph act CS,WT yeast gro inh,PMI act satM6P
CS(=O)(=O)c1ccc2nc(NC(=O)c3cc(-c4ccccc4)nn3-c3ccccc3)sc2c1,i,99.9,i,i,i
C#CCN1C(=O)C(O)(CC(=O)/C=C/C=C/c2ccccc2)c2ccccc21 (centres undefined),i,i,i,i,i
Cc1cc(-c2n[nH]c(=S)n2/N=C/C(Cl)=C/c2ccccc2)n[nH]1,i,70,i,i,i
CCOc1ccccc1N1CC(C(=O)Nc2c(C)n(C)n(-c3ccccc3)c2=O)CC1=O (centres undefined),i,i,i,i,i
OCCC1CN(C/C(Cl)=C/c2ccccc2)CCN1C1CCCC1 (centres undefined),i,89,i,i,i
CN1C(=O)/C(=C\C(=O)c2cccs2)c2ccccc21,i,100,i,i,i
